We go through 41 compounds from ChEMBL document CHEMBL3396970, “Synthesis and biological evaluation of novel 2,3-disubstituted quinoxaline derivatives as antileishmanial and antitrypanosomal agents” (Eur J Med Chem, 2015).

What is called IC50 is the point on the concentration scale where inhibition reaches its midpoint. As a reminder, the EC50 is the midpoint of the concentration-response curve.

Series [1] deals with Trypanosoma cruzi. Briefly: Antitrypanosomal activity against epimastigote stage of Trypanosoma cruzi Y after 96 hrs by hemocytometry. The class given is functional, organism-based. An outline of the steps:
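Log-phase parasites (promastigotes 3-day, Warren's medium + 10% FBS, 25°C; epimastigotes 4-day, LIT + 10% FBS, 28°C) seeded at 1 × 10^6 cells/mL with compound (0.1-100 µM; DMSO ≤1%). Promastigotes read at 72 h, epimastigotes at 96 h, by hemocytometer counting. IC50 by nonlinear regression.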

The test system of series [2] is Leishmania amazonensis. Kind of series: Antileishmanial activity against promastigote stage of Leishmania amazonensis WHOM/BR/75/JOSEFA after 72 hrs by hemocytometry. The series is classed as functional, organism-based.
A short description of series [3]: Selectivity ratio of CC50 for monkey LLC-MK2 cells to IC50 for epimastigote stage of epimastigote stage of Trypanosoma cruzi Y.
A short description of series [4]: Selectivity ratio of CC50 for mouse J774A1 cells to IC50 for promastigote stage of Leishmania amazonensis WHOM/BR/75/JOSEFA. The class given is ADME, cell-based, J774.A1. Particulars: read-out: Ratio CC50/IC50.
A short description of series [5]: Selectivity ratio of CC50 for monkey LLC-MK2 cells to IC50 for epimastigote stage of epimastigote stage of Trypanosoma cruzi Y. The series is classed as ADME, cell-based. The note with it: read-out: Ratio CC50/IC50.
Series [6] concerns Trypanosoma cruzi. Briefly: Antitrypanosomal activity against trypomastigote stage of Trypanosoma cruzi Y infected in monkey LLC-MK2 cells after 96 hrs by Pizzi-Brener method. The series is classed as functional, organism-based.
The nature of series [7]: Selectivity ratio of CC50 to IC50 for promastigote stage of Leishmania amazonensis WHOM/BR/75/JOSEFA. On the set-up: reference not given here.

For the compound `Cc1ccc(-c2nc3ccccc3nc2-c2ccccc2)cc1`, the values for the 50% inhibitory concentration (IC50) in series [1] and in series [2] were 35.7 µM and 8.9 µM, respectively.
Consider `COc1ccc(-c2nc3ccccc3nc2-c2ccccc2)cc1`, for which the IC50 in series [1] is 21.5 µM; in series [2] it was 12.8 µM.
The corresponding values for `c1ccc(-c2nc3ccccc3nc2-c2ccccc2)cc1` are above 100 µM and 21.1 µM.
Take `CSC(=C[N+](=O)[O-])SC`: the selectivity ratio in series [3] amounted to 18.3; in series [4] it was 6; in series [5] it was 18.3; in series [7], 6. For the same compound, the IC50 in series [1] is 10.8 µM; in series [2], 29.6 µM. Further, the EC50 in series [6] is above 50 µM.
Turning to `COc1cccc(N/C(=C\[N+](=O)[O-])SC)c1`, the results for the IC50 in series [1] and in series [2] were 32 µM and 27.9 µM, respectively.
`CS/C(=C/[N+](=O)[O-])Nc1ccccc1`: the values for the IC50 in series [1] and in series [2] were 11.4 µM and 24.1 µM, respectively.
With `COc1ccc(N/C(=C\[N+](=O)[O-])SC)cc1`, the values for the IC50 in series [1] and in series [2] were 39 µM and 28.7 µM, respectively.
The corresponding values for `CS/C(=C/[N+](=O)[O-])Nc1ccc2c(c1)OCCO2` are 61.9 µM and 42.3 µM.
The corresponding values for `CS/C(=C/[N+](=O)[O-])Nc1ccc(O)cc1` are 67.3 µM and 41.5 µM.
The corresponding values for `CS/C(=C/[N+](=O)[O-])Nc1ccc(Br)cc1` are 20.4 µM and 33 µM.
Turning to `CS/C(=C/[N+](=O)[O-])NC1CCCCC1`, the IC50 in series [1] is 70.1 µM; in series [2], 21.9 µM.
Take `CS/C(=C/[N+](=O)[O-])Nc1ccc(F)cc1`: the IC50 in series [1] and in series [2] was 19.7 µM each time.
As to `CS/C(=C/[N+](=O)[O-])NCCCCO`, the IC50 in series [1] is above 100 µM; in series [2] it was 73.6 µM. Besides, the selectivity ratio in series [4] and in series [7] was 11.1 each time. Besides, the EC50 in series [6] was above 50 µM.
For the compound `CS/C(=C/[N+](=O)[O-])NCCCO`, the selectivity ratio in series [3] and in series [5] was 9.6 in each case. Moreover, the IC50 was 90.1 µM in series [1] and above 100 µM in series [2]. For the same compound, the EC50 in series [6] was above 50 µM.
For the compound `CS/C(=C/[N+](=O)[O-])Nc1ccc(Cl)cc1`, the selectivity ratio in series [3] was 7.3; in series [4], 6.9; in series [5], 7.3; in series [7], 6.9. Besides, the figures for the IC50 in series [1] and in series [2] were 25.8 µM and 21.3 µM, respectively. Further, the EC50 in series [6] is above 50 µM.
Consider `COc1ccc2nc(Cl)c(SC)nc2c1`, for which the selectivity ratio in series [3] worked out at 19.3; in series [4], 9.8; in series [5] it was 19.3; in series [7], 9.8. In addition, the half-inhibitory concentration (IC50) came to 38.7 µM in series [1] and 93.6 µM in series [2]. This compound also had an EC50 in series [6] above 50 µM.
For `CSc1nc2ccccc2nc1Cl`, the selectivity ratio in series [3] is 8.1; in series [4] it was 13.5; in series [5], 8.1; in series [7], 13.5. The results for the 50% inhibitory concentration (IC50) in series [1] and in series [2] were 52.9 µM and 74.1 µM, respectively. In series [6], this compound showed an EC50 above 50 µM.
With `COc1ccc2nc(SC)c(Cl)nc2c1`, the IC50 in series [1] and in series [2] was above 100 µM throughout. Besides, the EC50 in series [6] was above 50 µM.
As to `CSc1nc2ccc(Br)cc2nc1Cl`, the selectivity ratio in series [3] was 9.2; in series [4], 7.4; in series [5] it was 9.2; in series [7] it was 7.4. Moreover, the IC50 in series [1] worked out at 47.8 µM; in series [2] it was 57.9 µM. The same compound yielded an EC50 in series [6] above 50 µM.
Take `CSc1nc2ccc(Cl)cc2nc1Cl`: the selectivity ratio in series [3] was 16.1; in series [4] it was 22.1; in series [5], 16.1; in series [7], 22.1. Further, the IC50 in series [1] came to 39.4 µM; in series [2], 45.3 µM. Also, the EC50 in series [6] is above 50 µM.
Regarding `COc1ccc2nc(-c3ccccc3)c(SC)nc2c1`, the IC50 in series [1] and in series [2] was above 100 µM throughout.
`CSc1nc2ccccc2nc1-c1ccccc1`: the IC50 in series [1] and in series [2] was above 100 µM throughout.
As for `COc1ccc(-c2nc3cc(OC)ccc3nc2-c2ccccc2)cc1`, the IC50 in series [1] is above 100 µM; in series [2] it was 40.5 µM.
On to `Cc1ccc(-c2nc3cc(Cl)ccc3nc2-c2ccccc2)cc1`, for which the half-maximal inhibitory concentration (IC50) stood at 36 µM in series [1] and 24.3 µM in series [2].
As for `c1ccc(-c2nc3ccccc3nc2-c2ccc(OCCN3CCOCC3)cc2)cc1`, the selectivity ratio worked out at 4.6 in series [3], 8.7 in series [4], 4.6 in series [5] and 8.7 in series [7]. The IC50 in series [1] was 40.3 µM; in series [2] it was 6.2 µM. The compound further gave an EC50 in series [6] above 50 µM.
Turning to `COc1ccc(-c2nc3ccc(Cl)cc3nc2-c2ccccc2)cc1`, the selectivity ratio in series [3] is 6.5; in series [4] it was 9.5; in series [5], 6.5; in series [7] it was 9.5. Also, the IC50 in series [1] came to 43.8 µM; in series [2] it was 31.5 µM. Also, the EC50 in series [6] was above 50 µM.
With `Clc1ccc2nc(-c3ccccc3)c(-c3ccccc3)nc2c1`, the selectivity ratio is 6.1 in series [3], 6.6 in series [4], 6.1 in series [5] and 6.6 in series [7]. The IC50 in series [1] amounted to 42.7 µM; in series [2], 28.1 µM. Besides, the EC50 in series [6] is above 50 µM.
On to `Clc1cc2nc(-c3ccccc3)c(-c3ccccc3)nc2cc1Cl`, for which the selectivity ratio in series [3] came out at 8.7; in series [4], 38.5; in series [5] it was 8.7; in series [7], 38.5. Further, the figures for the IC50 in series [1] and in series [2] were 54 µM and 5.3 µM, respectively. For the same compound, the EC50 in series [6] is above 50 µM.
Regarding `Cc1ccc(-c2nc3cc(Cl)c(Cl)cc3nc2-c2ccccc2)cc1`, the selectivity ratio is 1.3 in series [3], 3.2 in series [4], 1.3 in series [5] and 3.2 in series [7]. In addition, the IC50 came out at 83.4 µM in series [1] and 22.2 µM in series [2]. Also, the concentration giving a half-maximal response (EC50) in series [6] is above 50 µM.
On to `Oc1ccc(-c2nc3ccccc3nc2-c2ccc(OCCN3CCCCC3)cc2)cc1`, for which the selectivity ratio in series [3] worked out at 1; in series [4], 8.2; in series [5] it was 1; in series [7], 8.2. Besides, the IC50 worked out at 39.2 µM in series [1] and 5.7 µM in series [2]. In series [6], this compound yielded an EC50 above 50 µM.
Consider `COc1ccc2nc(N(C)C)c(SC)nc2c1`, for which the selectivity ratio in series [3] is 6.2; in series [4], 5.9; in series [5], 6.2; in series [7], 5.9. In addition, the half-maximal inhibitory concentration (IC50) was determined as 83.6 µM in series [1] and 42.8 µM in series [2]. In addition, the EC50 in series [6] is above 50 µM.
Consider `CCCCNc1nc2ccc(OC)cc2nc1SC`, for which the selectivity ratio in series [3] is 3.1; in series [4] it was 2.1; in series [5], 3.1; in series [7], 2.1. Moreover, the IC50 was 86.7 µM in series [1] and 35.2 µM in series [2]. For the same compound, the EC50 in series [6] is above 50 µM.
As to `COc1ccc2nc(NCCO)c(SC)nc2c1`, the IC50 in series [1] was above 100 µM; in series [2], 82.9 µM. Further, the selectivity ratio in series [4] and in series [7] was 5 throughout. In series [6], this compound showed an EC50 above 50 µM.
With `CCCCNc1nc2ccccc2nc1SC`, the selectivity ratio in series [3] was found to be 1.2; in series [4], 1.9; in series [5] it was 1.2; in series [7], 1.9. Further, the IC50 in series [1] is 93.1 µM; in series [2], 75.9 µM. The compound also yielded an EC50 in series [6] above 50 µM.
As for `CSc1nc2ccccc2nc1NCCO`, the IC50 in series [1] was above 100 µM; in series [2] it was 96.2 µM. Moreover, the selectivity ratio in series [4] and in series [7] was 2.9 each time. In series [6], this compound showed an EC50 above 50 µM.
On to `COc1ccc2nc(SC)c(NCCO)nc2c1`, for which the IC50 in series [1] and in series [2] was above 100 µM throughout. The compound further returned an EC50 in series [6] above 50 µM.
On to `COc1ccc2nc(SC)c(NC3CCCCC3)nc2c1`, for which the IC50 was 41 µM in series [1] and 21.5 µM in series [2]. In addition, the selectivity ratio in series [4] was determined as 2.4; in series [5], 1.8. Further, the EC50 in series [6] was above 50 µM.
Turning to `CSc1nc2ccc(Br)cc2nc1NCCO`, the IC50 in series [1] and in series [2] was above 100 µM each time. This compound also came in with an EC50 in series [6] above 50 µM.
With `CSc1nc2ccc(Cl)cc2nc1NC1CCCCC1`, the selectivity ratio in series [3] and in series [5] was 4.8 throughout. The concentration for half-maximal inhibition (IC50) in series [1] is 52.3 µM; in series [2], above 100 µM. In series [6], this compound returned an EC50 above 50 µM.
`CCCCNc1nc2cc(OC)ccc2nc1-c1ccccc1`: the selectivity ratio in series [3] and in series [5] was 12.5 throughout. Besides, the IC50 is 66.8 µM in series [1] and above 100 µM in series [2]. This compound also had an EC50 in series [6] above 50 µM.
With `COc1ccc2nc(-c3ccccc3)c(NCCO)nc2c1`, the IC50 in series [1] is above 100 µM; in series [2] it was 72.8 µM. Moreover, the selectivity ratio in series [4] and in series [7] was 4.8 in each case. The EC50 in series [6] was above 50 µM.
